Source: ChEMBL document CHEMBL1148625, “3-(1,1-dioxo-2H-(1,2,4)-benzothiadiazin-3-yl)-4-hydroxy-2(1H)-quinolinones, potent inhibitors of hepatitis C virus RNA-dependent RNA polymerase” (J Med Chem, 2006)
pIC50: −log10 of the molar value. Values belong to the compound of their own block, whether it stands above or below them.

Experiments:
[1] = molecular target: RNA-directed RNA polymerase (Hepacivirus hominis, UniProt O39930); experiment: Inhibitory activity against HCV delta 21 NS5B RNA polymerase by SPA assay; parameters: species or system Hepatitis C virus subtype 1b
RNA-directed RNA polymerase, sequence (O39930 whole entry): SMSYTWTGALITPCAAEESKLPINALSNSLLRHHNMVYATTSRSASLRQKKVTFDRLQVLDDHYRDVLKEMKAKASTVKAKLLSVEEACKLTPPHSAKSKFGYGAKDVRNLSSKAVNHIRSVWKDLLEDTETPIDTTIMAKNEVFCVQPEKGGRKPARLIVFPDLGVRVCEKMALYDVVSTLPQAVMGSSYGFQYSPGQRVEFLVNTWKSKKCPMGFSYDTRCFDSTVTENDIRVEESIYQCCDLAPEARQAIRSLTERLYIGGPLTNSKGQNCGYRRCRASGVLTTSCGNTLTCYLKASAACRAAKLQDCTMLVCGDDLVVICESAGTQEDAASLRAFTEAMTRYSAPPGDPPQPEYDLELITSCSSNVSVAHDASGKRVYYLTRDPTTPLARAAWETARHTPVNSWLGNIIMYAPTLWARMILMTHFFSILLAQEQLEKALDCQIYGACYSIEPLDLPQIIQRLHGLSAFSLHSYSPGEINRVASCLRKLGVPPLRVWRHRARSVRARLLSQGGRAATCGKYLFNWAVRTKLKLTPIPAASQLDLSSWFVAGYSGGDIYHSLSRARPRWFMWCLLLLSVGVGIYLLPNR

[2] = molecular target: RNA-directed RNA polymerase (Hepacivirus hominis) (UniProt O39930); experiment: Inhibition of HCV RNA replication in Huh7 cells; type: functional, cell-based; settings: Huh-7
RNA-directed RNA polymerase (Hepacivirus hominis), sequence (O39930 1-591): as the sequence (O39930 whole entry) above
Method in brief: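 Huh-7 subgenomic replicon cells were seeded at 3 × 10³/well in DMEM with 10% FCS, 1% NEAA and 1 mg/mL G418, and allowed 4 h to attach. Eleven 2.5-fold DMSO dilutions were added (final 10,000 to 1.0 nM) and cells incubated 40 h. Neo RNA was measured by TaqMan RT-PCR, normalised to cyclophilin against DMSO controls; n = 8 wells per dilution.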

[3] = Clearance in Beagle dog at 0.8 mg/kg, iv or 1.8 mg/kg, po; type: ADME, organism-based, Canis lupus familiaris; settings: in vivo
Method in brief: (§1)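 Single-dose administration, given both intravenously and orally, to Sprague-Dawley rats, beagle dogs or cynomolgus monkeys. Plasma pharmacokinetic parameters are reported as means: Cmax in ng/mL, terminal half-life in min, clearance in mL/min/kg, steady-state volume of distribution in L/kg, and oral bioavailability F in %.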

[4] = Oral bioavailability in Beagle dog at 0.8 mg/kg, iv or 1.8 mg/kg, po; type: ADME, organism-based, Canis lupus familiaris; settings: in vivo; method in brief: as §1
[5] = Volume of distribution in Beagle dog at 0.8 mg/kg, iv or 1.8 mg/kg, po; type: ADME, organism-based, Canis lupus familiaris; settings: in vivo, read-out: Vdss; method in brief: as §1
[6] = Volume of distribution in Sprague-Dawley rat at 0.8 mg/kg, iv or 5.8 mg/kg, po; type: ADME, organism-based; settings: in vivo, read-out: Vdss
Method in brief: (§2)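 Single-dose pharmacokinetics in the named species, given iv and orally at the stated doses. Plasma Cmax, half-life, clearance, steady-state volume of distribution and oral bioavailability were reported as mean values.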

[7] = Cmax in Beagle dog at 0.8 mg/kg, iv or 1.8 mg/kg, po; type: ADME, organism-based, Canis lupus familiaris; settings: in vivo; method in brief: as §1
[8] = Clearance in Sprague-Dawley rat at 0.8 mg/kg, iv or 5.8 mg/kg, po; type: ADME, organism-based; settings: in vivo; method in brief: as §2
[9] = Half life in Sprague-Dawley rat at 0.8 mg/kg, iv or 5.8 mg/kg, po; type: ADME, organism-based; settings: in vivo; method in brief: as §2
[10] = Half life in Beagle dog at 0.8 mg/kg, iv or 1.8 mg/kg, po; type: ADME, organism-based, Canis lupus familiaris; settings: in vivo; method in brief: as §1
[11] = Oral bioavailability in Sprague-Dawley rat at 0.8 mg/kg, iv or 5.8 mg/kg, po; type: ADME, organism-based; settings: in vivo; method in brief: as §2
[12] = Cmax in cynomolgus monkey at 1.8 mg/kg, iv or 1.6 mg/kg, po; type: ADME, organism-based, Macaca fascicularis; settings: in vivo; method in brief: as §1
[13] = Oral bioavailability in Sprague-Dawley rat at 1.3 mg/kg, iv or 7.7 mg/kg, po; type: ADME, organism-based; settings: in vivo
Method in brief: (§3)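 Single intravenous or oral doses given to Sprague-Dawley rats. Values are reported as means: Cmax (ng/mL), half-life (min), plasma clearance (mL/min/kg), steady-state volume of distribution (L/kg) and oral bioavailability F (%).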

[14] = Volume of distribution in Sprague-Dawley rat at 1.3 mg/kg, iv or 7.7 mg/kg, po; type: ADME, organism-based; settings: in vivo, read-out: Vdss; method in brief: as §3
[15] = Volume of distribution in cynomolgus monkey at 1.8 mg/kg, iv or 1.6 mg/kg, po; type: ADME, organism-based, Macaca fascicularis; settings: in vivo, read-out: Vdss; method in brief: as §1
[16] = Oral bioavailability in cynomolgus monkey at 1.8 mg/kg, iv or 1.6 mg/kg, po; type: ADME, organism-based, Macaca fascicularis; settings: in vivo; method in brief: as §1
[17] = Half life in cynomolgus monkey at 1.8 mg/kg, iv or 1.6 mg/kg, po; type: ADME, organism-based, Macaca fascicularis; settings: in vivo; method in brief: as §1
[18] = Cmax in Beagle dog at 0.9 mg/kg, iv or 1.1 mg/kg, po; type: ADME, organism-based, Canis lupus familiaris; settings: in vivo
Method in brief: (§4)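 Single-dose study, with separate intravenous and oral administrations at the listed mg/kg. Plasma concentrations were followed over time, and mean values were derived for Cmax, T1/2, clearance (mL/min/kg), Vdss (L/kg) and oral bioavailability (%).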

[19] = Volume of distribution in Beagle dog at 0.9 mg/kg, iv or 1.1 mg/kg, po; type: ADME, organism-based, Canis lupus familiaris; settings: in vivo, read-out: Vdss; method in brief: as §4
[20] = Half life in Beagle dog at 0.9 mg/kg, iv or 1.1 mg/kg, po; type: ADME, organism-based, Canis lupus familiaris; settings: in vivo; method in brief: as §4
[21] = Oral bioavailability in Beagle dog at 0.9 mg/kg, iv or 1.1 mg/kg, po; type: ADME, organism-based, Canis lupus familiaris; settings: in vivo; method in brief: as §4
[22] = Clearance in Sprague-Dawley rat at 1.3 mg/kg, iv or 7.7 mg/kg, po; type: ADME, organism-based; settings: in vivo; method in brief: as §3
[23] = Cmax in Sprague-Dawley rat at 1.3 mg/kg, iv or 7.7 mg/kg, po; type: ADME, organism-based; settings: in vivo; method in brief: as §3
[24] = Half life in Sprague-Dawley rat at 1.3 mg/kg, iv or 7.7 mg/kg, po; type: ADME, organism-based; settings: in vivo; method in brief: as §3
[25] = Clearance in Beagle dog at 0.9 mg/kg, iv or 1.1 mg/kg, po; settings: in vivo
[26] = Clearance in cynomolgus monkey at 1.8 mg/kg, iv or 1.6 mg/kg, po; type: ADME, organism-based, Macaca fascicularis; settings: in vivo; method in brief: as §1

Compound: CC(C)CCn1c(=O)c(C2=NS(=O)(=O)c3ccccc3N2)c(O)c2cc(OCC(N)=O)ccc21
EC90 [2]: 2410 nM

Compound: O=c1c(C2=NS(=O)(=O)c3ccccc3N2)c(O)c2ccccc2n1CC1CCC1
EC90 [2]: 1190 nM

Compound: CC(C)CCn1c(=O)c(C2=NS(=O)(=O)c3ccccc3N2)c(O)c2ccccc21
clearance [3]: 0.5 mL/min/kg | bioavailability [4]: 89% | Vd [5]: 0.53 L/kg | Vd [6]: 0.44 L/kg | Cmax [7]: 2230 ng/mL | clearance [8]: 10.1 mL/min/kg | half-life [9]: 0.607 h | half-life [10]: 14.3 h | bioavailability [11]: 70% | EC90 [2]: 1420 nM

Compound: O=c1c(C2=NS(=O)(=O)c3ccccc3N2)c(O)c2ccccc2n1CCC1CC1
Cmax [12]: 7920 ng/mL | bioavailability [13]: 78% | Vd [14]: 0.25 L/kg | Vd [15]: 0.19 L/kg | bioavailability [16]: > 40% | half-life [17]: 1.35 h | Cmax [18]: 5400 ng/mL | Vd [19]: 0.15 L/kg | half-life [20]: 4.82 h | bioavailability [21]: 100% | clearance [22]: 1.7 mL/min/kg | Cmax [23]: 6460 ng/mL | half-life [24]: 1.87 h | pIC50 [1]: 7.89 | clearance [25]: 0.47 mL/min/kg | EC90 [2]: 808 nM | clearance [26]: 1.73 mL/min/kg

Compound: CC(C)CCn1c(=O)c(C2=NS(=O)(=O)c3ccccc3N2)c(O)c2c(F)cccc21
EC90 [2]: 2070 nM

Compound: CC(C)CCn1c(=O)c(C2=NS(=O)(=O)c3ccccc3N2)c(O)c2cc(OCC#N)ccc21
EC90 [2]: 1610 nM

Next, values leading:

pIC50 [1]: 7.49 | EC90 [2]: 593 nM
Compound: Nc1ccc2c(c1)c(O)c(C1=NS(=O)(=O)c3ccccc3N1)c(=O)n2CCC1CC1

pIC50 [1]: 7.32 | EC90 [2]: 1440 nM
Compound: CC(C)(C)CCn1c(=O)c(C2=NS(=O)(=O)c3ccccc3N2)c(O)c2cc(NCCO)ccc21

pIC50 [1]: 7.37 | EC90 [2]: 3830 nM
Compound: CC(C)CCn1c(=O)c(C2=NS(=O)(=O)c3ccccc3N2)c(O)c2cc(Cl)ccc21

pIC50 [1]: 6.70 | EC90 [2]: 3760 nM
Compound: CCCCn1c(=O)c(C2=NS(=O)(=O)c3ccccc3N2)c(O)c2ccccc21

EC90 [2]: 998 nM
Compound: CCOC(=O)CNc1ccc2c(c1)c(O)c(C1=NS(=O)(=O)c3ccccc3N1)c(=O)n2CCC(C)C

EC90 [2]: 9610 nM
Compound: CC(C)CCn1c(=O)c(C2=NS(=O)(=O)c3ccccc3N2)c(O)c2cc(NCC(=O)O)ccc21

EC90 [2]: 1200 nM
Compound: CC(C)CCn1c(=O)c(C2=NS(=O)(=O)c3ccccc3N2)c(O)c2cc(N)ccc21
